Published values pooled from the literature.
Protocols differ between the studies behind these lines.
Observed: cell growth or viability

SMILES | cell line | technique | time | IC50
CCNCCCn1c2c(c3cc(OC)c(OC)cc3c1=O)C(=O)c1cc3c(nc1-2)OCO3 | L-363 | MTS | 72 h | 96 nM
C=CC(=O)NC1CCN(c2ncc3ncnc(Nc4ccc(Oc5ccc6c(c5)ncn6C)c(C)c4)c3n2)CC1 | SNU-216 | – | – | 18.2 nM
Nc1ccc(/C=C/C(=O)N2CCc3c(oc4c(-c5ccc(F)cc5)cc(-c5ncc(C(=O)N6CCC(F)(F)CC6)cn5)cc34)C2)cn1 | U2OS | CCK-8 | 72 h | 5740 nM
C=C(F)C(=O)N1CCN(c2nc(OC[C@@H]3CCCN3C)nc3c2CCN(c2cccc4cccc(Cl)c24)C3)C[C@@H]1CC#N | NCI-H1792 | ATP luminescence | – | 674 nM
COc1cc2c3c(n(CCCN4CCOCC4)c(=O)c2cc1OC)-c1nc2c(cc1C3=O)OCO2 | L-363 | MTS | 72 h | 342 nM
Nc1ccc(/C=C/C(=O)N2CCc3c(oc4c(-c5ccc(F)cc5)cc(-c5ccc(C(=O)N6CCC(F)(F)CC6)nn5)cc34)C2)cn1 | U2OS | CCK-8 | 72 h | 640 nM
COc1cc2c3c(n(CCCn4ccnc4)c(=O)c2cc1OC)-c1nc2c(cc1C3=O)OCO2 | L-363 | MTS | 72 h | 232 nM
COc1cc2ncnc(Nc3ccc4c(c3)/C(=C/c3ccccc3)C(=O)N4)c2cc1OC | H22 | MTT | – | > 50000 nM
Nc1ccc(/C=C/C(=O)N2CCc3c(oc4c(-c5ccc(F)cc5)cc(-c5cnc(C(=O)N6CCC(F)(F)CC6)nc5)cc34)C2)cn1 | U2OS | CCK-8 | 72 h | 950 nM
Cc1nc(Nc2ccc3c(c2)/C(=C/c2ccccc2C)C(=O)N3C)c2ccccc2n1 | H22 | MTT | – | 4780 nM
CCN1[C@@H](C(=O)NC23CCC(C(=O)O)(CC2)CC3)[C@H](c2cccc(Cl)c2F)[C@]2(C(=O)Nc3cc(Cl)ccc32)C12CCCCC2 | U2OS | resazurin | 72 h | > 1000 nM
Cc1nc(Nc2ccc3c(c2)C(C)(C)C(=O)N3)c2ccccc2n1 | H22 | MTT | – | > 50000 nM
CN1CCC(NC(=O)c2ccc(-c3cc(C4CC4)c4oc5c(c4c3)CCN(C(=O)/C=C/c3ccc(N)nc3)C5)nn2)C(F)(F)C1 (stereo not drawn) | U2OS | CCK-8 | 72 h | 3490 nM
COc1cc2ncnc(N(C)c3ccc4c(c3)/C(=C/c3ccccc3)C(=O)N4C)c2cc1OC (mixture of isomers) | H22 | MTT | – | 4960 nM
O=C(C=Cc1ccccc1)Nc1cc(-c2ccnc(N3CCOCC3)c2)ccn1 | HeLa | MTT | 72 h | 402 nM
